pKi: −log10 of the molar value. Counter-ions that a name gives are not always drawn.

For experiment [1], the target named is Kappa-type opioid receptor (Cavia porcellus, UniProt P41144). The experiment can be described thus: Binding affinity towards Opioid receptor kappa 1 by displacing the radioligand [3H]U-69593 from guinea pig brain membrane. In a few lines:
(§1)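 Guinea pig brain membranes (homogenised, preincubated 37 °C 30 min, washed), 500 µg protein, with 12 concentrations of compound in 50 mM Tris-HCl pH 7.5 at 25 °C for 60 min. Nonspecific binding defined with 1 µM naloxone. Glass-fibre filtration, with PEI-soaked filters for kappa. IC50 by log-probit fit; three experiments in triplicate, mean ± SEM.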

Experiment [2] concerns the target Opioid receptor (mu and kappa) (Cavia porcellus) (UniProt P41144+P97266). The experiment in a line: Selectivity kappa/mu. Type of experiment: protein assay.
In another experiment the target is Mu-type opioid receptor (Cavia porcellus, UniProt P97266). The experiment in a line: Binding affinity towards Opioid receptor mu 1 by displacing the radioligand [3H]DAMGO from guinea pig brain membrane. In a few lines:
as §1

The species named for another experiment is Cavia porcellus. The experiment in a line: Selectivity kappa/delta.
The nature of experiment [3]: Binding affinity towards Opioid receptor delta 1 by displacing the radioligand [3H]naltrindole from guinea pig brain membrane.

Opioid receptor (mu and kappa) (Cavia porcellus), sequence (P41144 whole entry, looked up): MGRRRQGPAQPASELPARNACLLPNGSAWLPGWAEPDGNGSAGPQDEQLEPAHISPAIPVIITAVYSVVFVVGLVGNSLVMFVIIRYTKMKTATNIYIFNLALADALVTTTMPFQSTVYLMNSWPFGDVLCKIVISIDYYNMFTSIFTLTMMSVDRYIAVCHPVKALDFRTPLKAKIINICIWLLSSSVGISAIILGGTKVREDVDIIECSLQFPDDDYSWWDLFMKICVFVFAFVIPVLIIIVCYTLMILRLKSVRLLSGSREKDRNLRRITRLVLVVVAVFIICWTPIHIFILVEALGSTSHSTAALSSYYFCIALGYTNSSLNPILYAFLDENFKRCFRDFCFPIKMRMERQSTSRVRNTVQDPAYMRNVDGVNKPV
Opioid receptor (mu and kappa) (Cavia porcellus), sequence (P97266 whole entry, looked up): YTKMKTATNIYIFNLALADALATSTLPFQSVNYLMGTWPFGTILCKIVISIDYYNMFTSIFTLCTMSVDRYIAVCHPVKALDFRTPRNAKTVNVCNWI
Kappa-type opioid receptor, sequence (P41144 whole entry): as the sequence (P41144 whole entry, looked up) above
Mu-type opioid receptor, sequence (P97266 whole entry): as the sequence (P97266 whole entry, looked up) above

Regarding `CN1CC[C@]23CCCC[C@H]2[C@H]1Cc1ccc(O)cc13` [LEVORPHANOL HYDROCHLORIDE], the negative-log Ki (pKi) in experiment [1] was 8.64; on Mu-type opioid receptor, […]. The values for the Selectivity (in experiment [2]; in the experiment filed under Cavia porcellus) were […] and […], respectively.

The compound `Oc1ccc2c(c1)[C@@]13CCCC[C@H]1[C@@H](C2)N(CC1CC1)CC3` [CYCLORPHAN] gave a pKi in experiment [1] of 10.28.

On to `O=C1c2ccc(O)cc2C23CCCCC2C1N(CC1CC1)CC3` (single isomer, unassigned; (-)), for which the figures for the negative-log Ki (pKi) (in experiment [1]; on Mu-type opioid receptor) were 7.62 and 6.62, respectively. Moreover, the Selectivity is 1 in experiment [2] and 6 in the experiment listed under Cavia porcellus.

As for `O=C1c2ccc(O)cc2C23CCCCC2C1N(CC1CCCO1)CC3` (single isomer, unassigned; (-)), the pKi in experiment [1] was 9.74; on Mu-type opioid receptor it was 9.42. Moreover, the figures for the Selectivity (in experiment [2]; in the experiment listed under Cavia porcellus) were 2 and 6, respectively.

Take `CC[C@@]12CCN(CC3CC3)C(C(=O)c3ccc(O)cc31)[C@@H]2C` [ETHYLKETOCYCLAZOCINE]: the negative logarithm of the Ki (pKi) in experiment [3] is 8.47; on Mu-type opioid receptor, 9.11.

Turning to `Oc1ccc2c(c1)[C@@]13CCCC[C@H]1[C@@H](C2)N(CC1CCC1)CC3` [BUTORPHAN], in experiment [1], the pKi is 10.14.

As to `C[C@H]1C2C(=O)c3ccc(O)cc3[C@@]1(C)CCN2CC1CCCO1` (some centres not stated), the pKi in experiment [1] was 6.14.

As to `C[C@H]1[C@H]2Cc3ccc(O)cc3[C@]1(C)CCN2CC1CC1` [CYCLAZOCINE], in experiment [1], the pKi is 10.28.

In the case of `Oc1ccc2c(c1)[C@@]13CCCCC1[C@@H](C2)N(C[C@@H]1CCCO1)CC3` (some centres not stated), the negative logarithm of the Ki (pKi) is 9.82 in experiment [1] and 11.00 at Mu-type opioid receptor. Moreover, the Selectivity in experiment [2] was 0.066; in the experiment listed under Cavia porcellus, 2.

Usually pKi stands for the negative decadic logarithm of the Ki, by convention in mol/L. High values mean a low Ki, low ones a high Ki.

For the origin of these results see ChEMBL document CHEMBL1133167, “Synthesis and opioid receptor affinity of morphinan and benzomorphan derivatives: mixed kappa agonists and mu agonists/antagonists as potential pharmacotherapeutics for cocaine dependence” (J Med Chem, 2000).
